In test [1] the test system is tyrosine phosphorylation of EGFR in PTP1B−/− mouse embryo fibroblast cells. In words: EGF-stimulated EGFR phosphorylation in cells. It is filed as cell-based. Conditions: 200 nM. The method in brief: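 PTP1B−/− mouse embryo fibroblasts were given test compound for 2 hr, then EGF 2 ng/mL for 10 min. Lysis in HEPES pH 7.4 buffer with pervanadate, fluoride and protease inhibitors, cleared at 15,000 rpm for 10 min, protein by BCA. EGFR immunoprecipitated from 1 mg lysate (4 °C, 2 h; protein A/G 2 h). SDS-PAGE, anti-pTyr immunoblot, ECL detection.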

Test [2] concerns the target T1, TC-PTP (Homo sapiens, UniProt P17706).
T1 sequence (P17706 1-415): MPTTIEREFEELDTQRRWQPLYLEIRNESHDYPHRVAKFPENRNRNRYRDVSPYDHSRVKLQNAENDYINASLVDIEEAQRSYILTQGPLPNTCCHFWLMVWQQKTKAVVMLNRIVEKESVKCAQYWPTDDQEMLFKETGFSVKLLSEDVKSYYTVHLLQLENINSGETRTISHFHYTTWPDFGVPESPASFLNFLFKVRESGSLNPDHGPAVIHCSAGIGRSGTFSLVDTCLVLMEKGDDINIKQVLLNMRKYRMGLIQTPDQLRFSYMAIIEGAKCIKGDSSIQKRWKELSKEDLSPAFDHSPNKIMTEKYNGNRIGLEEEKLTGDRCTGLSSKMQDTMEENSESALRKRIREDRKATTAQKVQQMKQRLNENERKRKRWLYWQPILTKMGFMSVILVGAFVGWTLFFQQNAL
In words: TC-PTP-catalyzed pNPP hydrolysis inhibition. It is filed as biochemical. The following applies: for IC50: pNPP 2 mM, pH 7.0, 25 °C; for fold enhancement relative to parent compound 5: IC50/affinity for TC-PTP versus compound 5. The method in brief: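 IC50: enzyme added last (10 nM or 0.4 nM final) to 2 mM pNPP (Km) plus varied test compound, 30 min at room temperature, NaOH quench, A405. Reversibility: enzyme preincubated with test compound 30 min before pNPP. Mode/Ki: 0.4 nM enzyme, varied pNPP and inhibitor, kinetic fit.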

One may read the IC50 as the concentration needed to halve the response being measured.

Where two headings read alike, the source gives them in different places. Non-standard residues stand in square brackets, D forms with d. Residues, ends and D or L forms follow the SMILES beside them. F2Pmp = N[CH](Cc1ccc(C(F)(F)P(=O)(O)O)cc1)C(=O)O

In the case of `CCc1ccc(C(=O)NCCCCC(NC(=O)C(Cc2ccccc2)NC(=O)C(Cc2ccccc2)NC(=O)COC2CC(C)CCC2C(C)C)C(N)=O)cc1` (stereo not shown) [Compound 9], in test [1], the “effect on EGFR phosphorylation” value is reported as “no effect”. For the same compound, in test [2] (read-out: IC50 for TC-PTP), the IC50 is > 1 µM. As for `CC(=O)NCCCCC(NC(=O)C(Cc1ccc(C(F)(F)P(=O)(O)O)cc1)NC(C)=O)C(N)=O` (stereo not shown) [Compound 5] (Ac-[F2Pmp]-Lys(Ac)-NH2; configuration not given here), the IC50 in test [2] (read-out: IC50 for TC-PTP) came to 2 µM. For the compound `CCc1ccc(C(=O)NCCCCC(NC(=O)C(Cc2ccc(C(F)(F)P(=O)(O)O)cc2)NC(C)=O)C(N)=O)cc1` (stereo not shown) [Compound 6], the “fold enhancement relative to parent compound 5” value in test [2] came out at 12.5 fold. For the same compound, the IC50 in test [2] (read-out: IC50 for the TC-PTP-catalyzed reaction) turned out to be 0.16 ± 0.02 µM. Turning to `CCc1ccc(C(=O)NCCCCC(NC(=O)C(Cc2ccc(C(F)(F)P(=O)(O)O)cc2)NC(=O)C(Cc2ccccc2)NC(C)=O)C(N)=O)cc1` (stereo not shown) [Compound 7], the “fold enhancement relative to parent compound 5” value in test [2] came out at 77 fold. `O=C(N[C@@H](Cc1ccc(C(F)(F)P(=O)(O)O)cc1)C(=O)O)OCC1c2ccccc2-c2ccccc21` [Fmoc-F2Pmp-OH, reference compound]: the IC50 in test [2] (read-out: IC50 for TC-PTP) turned out to be 20 µM.

The record behind these values is publication PMC2741613 (Journal of the American Chemical Society, 2009).
